# Ecoli WT growth – blocks growth of wild type E. coli BW25113; 20,000 compounds, 0.05% hits; AID 552; E. coli BW25113 growth inhibition, OD600; inhibition, % at 10 µM; in the data active means inhibition above about 40%;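 further: bacteria exposed to compound for 20 hours at 37 °C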
#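 System: bacterial strain in a whole-cell growth screen; medium: LB broth with 50 µg/mL kanamycin; detection: absorbance at 615 nm; schedule: 20 h exposure, 37 °C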
# * hit, by the source's call. The full list was thinned out, with hits kept by preference.
SMILES,Ecoli WT growth
CN(C)CCN=Cc1c(O)n(-c2cccc3ccccc23)c(=O)[nH]c1=O,-6
CN(C)[C@@H]1C(=O)C(C(N)=O)=C(O)[C@@]2(O)C(=O)C3=C(O)c4c(O)cccc4[C@@](C)(O)[C@H]3[C@H](O)[C@@H]12,40*
O=C(Cc1ccccc1)Oc1ccccc1N1C(=O)CCC1=O,-6
CN1CCN(CC(=O)Nc2ccc(Cl)cc2C(=O)c2ccccc2)CC1,-15
Cc1ccccc1NC1=NCCCS1,1

# Source: PubChem BioAssay
